Reference: ChEMBL document CHEMBL1156122, “Protein tyrosine phosphatase 1B inhibitors isolated from Morus bombycis” (Bioorg Med Chem Lett, 2009)

Tests used:
[1] = substrate: CC(C)=CCC/C(C)=C/Cc1c(O)cc(O)cc1-c1cc2ccc(O)cc2o1; assay: (§1) Activity at human recombinant PTP1B
Method in brief: (§2)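 Recombinant human PTP1B (0.1 μg) incubated with 2 mM p-NPP in 50 mM citrate pH 6.0, 0.1 M NaCl, 1 mM EDTA, 1 mM DTT, with or without inhibitor. Incubation 37 °C for 30 min, stopped with 10 M NaOH. p-Nitrophenol read by absorbance at 405 nm, corrected for nonenzymatic p-NPP hydrolysis without enzyme. Values are mean ± SD of triplicates.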

[2] = substrate: CC(C)=CCC/C(C)=C/Cc1c(O)ccc2cc(-c3cc(O)cc(O)c3CC=C(C)C)oc12; assay: as §1; method in brief: as §2
[3] = substrate: CC(C)=CCC/C(C)=C\CC/C(C)=C\Cc1c(O)cc(O)cc1-c1cc2ccc(O)cc2o1; assay: as §1; method in brief: as §2
[4] = substrate: CC(C)=CCc1c(O)cc(C(=O)[C@H]2[C@@H](c3c(O)ccc(C(=O)/C=C/c4ccc(O)cc4)c3O)C=C(C)C[C@@H]2c2ccc(O)cc2)cc1O; assay: as §1; method in brief: as §2
[5] = substrate: CC(C)=CCc1c(O)cc(C(=O)[C@H]2[C@@H](c3c(O)ccc(C(=O)/C=C/c4ccc(O)cc4)c3O)C=C(C)C[C@@H]2c2ccc(O)cc2O)cc1O; assay: as §1; method in brief: as §2
[6] = substrate: CC(C)=CCc1c(O)cc(C(=O)[C@H]2[C@@H](c3c(O)ccc(C(=O)/C=C/c4ccc(O)cc4O)c3O)C=C(C)C[C@@H]2c2ccc(O)cc2O)cc1O; assay: as §1; method in brief: as §2

B1: Tyrosine-protein phosphatase non-receptor type 1 (Homo sapiens), P18031 (protein)
chain: MEMEKEFEQIDKSGSWAAIYQDIRHEASDFPCRVAKLPKNKNRNRYRDVSPFDHSRIKLHQEDNDYINASLIKMEEAQRSYILTQGPLPNTCGHFWEMVWEQKSRGVVMLNRVMEKGSLKCAQYWPQKEEKEMIFEDTNLKLTLISEDIKSYYTVRQLELENLTTQETREILHFHYTTWPDFGVPESPASFLNFLFKVRESGSLSPEHGPVVVHCSAGIGRSGTFCLADTCLLLMDKRKDPSSVDIKKVLLEMRKFRMGLIQTADQLRFSYLAVIEGAKFIMGDSSVQDQWKELSHEDLEPPPEHIPPPPRPPKRILEPHNGKCREFFPNHQWVKEETQEDKDCPIKEEKGSPLNAAPYGIESMSQDTEVRSRVVGGSLRGAQAASPAKGEPSLPEKDEDHALSYWKPFLVNMCVATVLTAGAYLCYRFLFNSNT
B1 gave a Km [1] of 1250 µM, a Vmax [1] of 6.58 µM/min and a Km [2] of 2080 µM. It also gave a Vmax [2] of 5.78 µM/min, a Km [3] of 3170 µM and a Vmax [3] of 5.49 µM/min. For the same protein, the Km [4] was 1190 µM, the Vmax [4] was 6.71 µM/min and the Km [5] was 1640 µM. For the same protein, the Vmax [5] was 5.95 µM/min, the Km [6] was 2810 µM and the Vmax [6] was 5.41 µM/min.
